Calls of active or inactive are those of the source. No cut-off for these calls is given here.
Experiments:
[1] = molecular target: Calcitonin gene-related peptide type 1 receptor (Homo sapiens, UniProt O60894+Q16602); assay: Displacement of [125I]CGRP from CGRP receptor in human SK-N-MC cell membrane after 2 hrs; format: cell membranes
[2] = molecular target: T1, Cytochrome P450 3A4 (Homo sapiens, UniProt P08684); assay: Inhibition of human recombinant CYP3A4 expressed in baculo-virus infected insect microsomes using benzyloxyresorufin as substrate after 45 mins by fluorescence detection assay; format: ADME, Microsome
[3] = molecular target: T1, Cytochrome P450 3A4; assay: Inhibition of human recombinant CYP3A4 expressed in baculo-virus infected insect microsomes using 7-benzyloxy-4-trifluoromethylcoumarin as substrate after 20 mins by fluorescence detection assay; format: ADME, Microsome
[4] = Cardiovascular toxicity in human coronary arteries assessed as induction of vasoconstriction after 30 mins; parameters: species or system Coronary artery; conditions: for Activity: 0.5 h; for EC50 at 30 min: human coronary arteries
Outline: (§1)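 Ex vivo human arteries in tissue baths; test agent applied up to 10 µM and contraction recorded. Serotonin (10 µM) added to each bath at session end as the reference for maximal vessel contractility; contraction expressed as percent of serotonin maximum.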

[5] = Cardiovascular toxicity in human coronary arteries assessed as induction of vasoconstriction after 30 mins relative to serotonin; parameters: species or system Coronary artery; outline: as §1
[6] = Cardiovascular toxicity in human coronary arteries assessed as induction of vasoconstriction up to 10 uM after 30 mins; parameters: species or system Coronary artery; conditions: 0.5 h; outline: as §1
[7] = tested on: Callithrix jacchus; assay: Antimigraine activity in sc dosed marmosets assessed as inhibition of CGRP-induced increase in facial blood flow administered 30 mins post CGRP-challenge measured up to 105 mins by laser doppler flowmetry; format: functional, organism-based
Outline: (§2)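 Anesthetized marmosets; facial blood flow raised by iv hαCGRP (10 µg/kg) at 45 min intervals (-30, 15, 60, 105 min). Antagonist given sc at 0 min (dose range 0.3–1 mg/kg). CGRP-induced changes in facial blood flow read by laser Doppler flowmetry.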

[8] = tested on: Callithrix jacchus; assay: Antimigraine activity in marmosets assessed as inhibition of CGRP-induced increase in facial blood flow at 1 mg/kg, sc administered 30 mins post CGRP-challenge measured up to 105 mins by laser doppler flowmetry; format: functional, organism-based; parameters: dose 1 mg/kg; outline: as §2

Calcitonin gene-related peptide type 1 receptor, sequence (Q16602 whole entry, one chain of several): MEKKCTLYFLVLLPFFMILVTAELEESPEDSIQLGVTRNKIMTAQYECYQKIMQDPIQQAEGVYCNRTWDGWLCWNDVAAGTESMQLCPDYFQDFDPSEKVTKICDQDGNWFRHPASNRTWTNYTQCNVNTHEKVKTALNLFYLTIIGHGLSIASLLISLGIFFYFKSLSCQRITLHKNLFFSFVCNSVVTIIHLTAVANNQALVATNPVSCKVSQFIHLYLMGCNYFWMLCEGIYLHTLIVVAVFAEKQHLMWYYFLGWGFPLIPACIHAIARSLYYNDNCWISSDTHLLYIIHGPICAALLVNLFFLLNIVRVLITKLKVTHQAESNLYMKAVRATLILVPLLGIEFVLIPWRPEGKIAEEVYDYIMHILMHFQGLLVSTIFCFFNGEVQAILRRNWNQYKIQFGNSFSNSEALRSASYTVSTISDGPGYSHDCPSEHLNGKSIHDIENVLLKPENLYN
T1 sequence (P08684 whole entry): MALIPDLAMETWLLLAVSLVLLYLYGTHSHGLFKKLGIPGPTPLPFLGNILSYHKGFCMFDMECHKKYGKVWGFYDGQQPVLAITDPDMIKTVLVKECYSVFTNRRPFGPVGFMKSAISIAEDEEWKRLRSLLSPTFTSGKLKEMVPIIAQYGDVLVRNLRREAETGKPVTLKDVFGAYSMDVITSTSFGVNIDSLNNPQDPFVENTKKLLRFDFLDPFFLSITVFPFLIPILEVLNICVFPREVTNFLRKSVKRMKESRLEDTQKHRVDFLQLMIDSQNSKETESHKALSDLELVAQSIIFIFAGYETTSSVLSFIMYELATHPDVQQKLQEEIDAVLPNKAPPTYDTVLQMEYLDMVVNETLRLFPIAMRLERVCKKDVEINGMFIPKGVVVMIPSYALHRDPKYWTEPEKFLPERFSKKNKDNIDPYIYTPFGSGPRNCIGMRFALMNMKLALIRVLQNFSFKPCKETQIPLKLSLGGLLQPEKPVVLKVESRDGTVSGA

| Structure (SMILES) | Ki [1] [nM] | IC50 [2] [nM] | also measured |
| --- | --- | --- | --- |
| O=C(N[C@H](CCc1ccccc1)C(=O)N1CCC(N2CCCCC2)CC1)N1CCC(n2c(=O)[nH]c3ccccc32)CC1 | > 1000 | – | – |
| Nc1ccc(C[C@@H](NC(=O)N2CCC(n3c(=O)[nH]c4ccccc43)CC2)C(=O)N2CCC(N3CCCCC3)CC2)cc1 | 750 | – | – |
| O=C(N[C@H](Cc1csc2ccccc12)C(=O)N1CCC(N2CCCCC2)CC1)N1CCC(n2c(=O)[nH]c3ccccc32)CC1 | 0.55 | 84 | IC50 [3]: 870 nM |
| O=C(NC(Cc1ccc2[nH]ccc2c1)C(=O)N1CCC(N2CCCCC2)CC1)N1CCC(n2c(=O)[nH]c3ccccc32)CC1 (racemic) | 32 | 2500 | – |
| O=C(N[C@H](Cc1cccc2ccccc12)C(=O)N1CCC(N2CCCCC2)CC1)N1CCC(n2c(=O)[nH]c3ccccc32)CC1 | 7.2 | 30 | – |
| CN(C)CCc1c[nH]c2ccc(C[C@H]3COC(=O)N3)cc12 [ZOLMITRIPTAN] | – | – | Activity [4]: Dose-dependent effect; EC50 at 30 min [4]: 40 nM; Emax at 0.5 h [5]: 39% |
| O=C(N[C@H](Cc1ccc2[nH]ncc2c1)C(=O)N1CCC(N2CCCCC2)CC1)N1CCC(N2Cc3ccccc3NC2=O)CC1 | – | – | Activity [6]: Non-toxic; inhibition [7]: Dose-dependent effect |
| CNS(=O)(=O)Cc1ccc2[nH]cc(CCN(C)C)c2c1 | – | – | Activity [4]: Dose-dependent effect; EC50 at 30 min [4]: 120 nM; Emax at 0.5 h [5]: 48% |
| O=C(N[C@H](CCc1ccc(O)cc1)C(=O)N1CCC(N2CCCCC2)CC1)N1CCC(n2c(=O)[nH]c3ccccc32)CC1 | 2100 | – | – |
| O=C(N[C@H](Cc1cc(Br)c(O)c(Br)c1)C(=O)N1CCC(N2CCCCC2)CC1)N1CCC(n2c(=O)[nH]c3ccccc32)CC1 | 0.65 | 2400 | – |
| Cn1cc(C[C@@H](NC(=O)N2CCC(n3c(=O)[nH]c4ccccc43)CC2)C(=O)N2CCC(N3CCCCC3)CC2)c2ccccc21 | 16 | 100 | – |
| O=C(N[C@@H](Cc1ccc2[nH]ncc2c1)C(=O)N1CCC(N2CCCCC2)CC1)N1CCC(N2Cc3ccccc3NC2=O)CC1 | – | 7300 | inhibition [8]: inactive |
| O=C(N[C@H](Cc1c[nH]c2ccccc12)C(=O)N1CCC(N2CCCCC2)CC1)N1CCC(n2c(=O)[nH]c3ccccc32)CC1 | 84 | > 40000 | – |
| O=C(N[C@@H](C(=O)N1CCC(N2CCCCC2)CC1)c1ccccc1)N1CCC(n2c(=O)[nH]c3ccccc32)CC1 | > 1000 | – | – |
| O=C(N[C@H](Cc1ccc2nn[nH]c2c1)C(=O)N1CCC(N2CCCCC2)CC1)N1CCC(N2Cc3ccccc3NC2=O)CC1 | 0.55 | 23000 | – |

Further lines, with some results ahead:

| Ki [1] [nM] | IC50 [2] [nM] | Structure (SMILES) | also measured |
| --- | --- | --- | --- |
| 1900 | – | CC(=O)Nc1ccc(C[C@@H](NC(=O)N2CCC(n3c(=O)[nH]c4ccccc43)CC2)C(=O)N2CCC(N3CCCCC3)CC2)cc1 | – |
| > 1000 | – | O=C(N[C@@H](Cc1cc(Br)c(O)c(Br)c1)C(=O)N1CCC(N2CCCCC2)CC1)N1CCC(n2c(=O)[nH]c3ccccc32)CC1 | – |
| 0.27 | 30000 | O=C(N[C@H](Cc1ccc2[nH]c(=O)oc2c1)C(=O)N1CCC(N2CCCCC2)CC1)N1CCC(N2Cc3ccccc3NC2=O)CC1 | – |
| 250 | 1300 | O=C(N[C@H](Cc1ccc(-c2ccccc2)cc1)C(=O)N1CCC(N2CCCCC2)CC1)N1CCC(n2c(=O)[nH]c3ccccc32)CC1 | – |
| 300 | – | O=C(N[C@H](Cc1ccccc1)C(=O)N1CCC(N2CCCCC2)CC1)N1CCC(n2c(=O)[nH]c3ccccc32)CC1 | – |
| 1400 | – | COc1ccc(C[C@@H](NC(=O)N2CCC(n3c(=O)[nH]c4ccccc43)CC2)C(=O)N2CCC(N3CCCCC3)CC2)cc1 | – |
| > 1000 | – | NC(=O)CC[C@@H](NC(=O)N1CCC(n2c(=O)[nH]c3ccccc32)CC1)C(=O)N1CCC(N2CCCCC2)CC1 | – |
| > 1000 | – | O=C(O)CC[C@@H](NC(=O)N1CCC(n2c(=O)[nH]c3ccccc32)CC1)C(=O)N1CCC(N2CCCCC2)CC1 | – |
| 2400 | 16000 | CC(C)C[C@@H](NC(=O)N1CCC(n2c(=O)[nH]c3ccccc32)CC1)C(=O)N1CCC(N2CCCCC2)CC1 | – |
| 0.65 | 11000 | O=C1Cc2cc(C[C@@H](NC(=O)N3CCC(N4Cc5ccccc5NC4=O)CC3)C(=O)N3CCC(N4CCCCC4)CC3)ccc2N1 | – |
| 68 | 17000 | O=C(NC(Cc1ccc2[nH]ncc2c1)C(=O)N1CCC(N2CCCCC2)CC1)N1CCC(n2c(=O)[nH]c3ccccc32)CC1 (racemic) | Activity [6]: Non-toxic |
| 28 | – | Cc1nc2cc(C[C@@H](NC(=O)N3CCC(N4Cc5ccccc5NC4=O)CC3)C(=O)N3CCC(N4CCCCC4)CC3)ccc2[nH]1 | – |
| 230 | 30 | O=C(N[C@H](Cc1ccc2ccccc2c1)C(=O)N1CCC(N2CCCCC2)CC1)N1CCC(n2c(=O)[nH]c3ccccc32)CC1 | – |
| 2.5 | > 40000 | O=C(N[C@H](Cc1ccc(O)cc1)C(=O)N1CCC(N2CCCCC2)CC1)N1CCC(n2c(=O)[nH]c3ccccc32)CC1 | – |

Reference: ChEMBL document CHEMBL2057150, “The synthesis and SAR of calcitonin gene-related peptide (CGRP) receptor antagonists derived from tyrosine surrogates. Part 1” (Bioorg Med Chem Lett, 2012)
